Converted amounts (≈) assume the structure as drawn.
Key:
[1] = Distribution coefficient, log D at pH 7.4; assay type: physicochemical; settings: octanol/water
How it was run: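 10 mM DMSO stock added to 1:1 octanol/PBS pH 7.4 and shaken for 2 h at room temperature. Phases separated and each quantified by LC-MS-MS. Log D taken as the log of the octanol/PBS concentration ratio from mass signals.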

[2] = target: T1, Aminopeptidase N (Plasmodium falciparum FcB1/Columbia) (UniProt O96935); assay: Inhibition of Plasmodium falciparum FcB1 M1 aminopeptidase at 10 uM
T1 sequence (whole entry): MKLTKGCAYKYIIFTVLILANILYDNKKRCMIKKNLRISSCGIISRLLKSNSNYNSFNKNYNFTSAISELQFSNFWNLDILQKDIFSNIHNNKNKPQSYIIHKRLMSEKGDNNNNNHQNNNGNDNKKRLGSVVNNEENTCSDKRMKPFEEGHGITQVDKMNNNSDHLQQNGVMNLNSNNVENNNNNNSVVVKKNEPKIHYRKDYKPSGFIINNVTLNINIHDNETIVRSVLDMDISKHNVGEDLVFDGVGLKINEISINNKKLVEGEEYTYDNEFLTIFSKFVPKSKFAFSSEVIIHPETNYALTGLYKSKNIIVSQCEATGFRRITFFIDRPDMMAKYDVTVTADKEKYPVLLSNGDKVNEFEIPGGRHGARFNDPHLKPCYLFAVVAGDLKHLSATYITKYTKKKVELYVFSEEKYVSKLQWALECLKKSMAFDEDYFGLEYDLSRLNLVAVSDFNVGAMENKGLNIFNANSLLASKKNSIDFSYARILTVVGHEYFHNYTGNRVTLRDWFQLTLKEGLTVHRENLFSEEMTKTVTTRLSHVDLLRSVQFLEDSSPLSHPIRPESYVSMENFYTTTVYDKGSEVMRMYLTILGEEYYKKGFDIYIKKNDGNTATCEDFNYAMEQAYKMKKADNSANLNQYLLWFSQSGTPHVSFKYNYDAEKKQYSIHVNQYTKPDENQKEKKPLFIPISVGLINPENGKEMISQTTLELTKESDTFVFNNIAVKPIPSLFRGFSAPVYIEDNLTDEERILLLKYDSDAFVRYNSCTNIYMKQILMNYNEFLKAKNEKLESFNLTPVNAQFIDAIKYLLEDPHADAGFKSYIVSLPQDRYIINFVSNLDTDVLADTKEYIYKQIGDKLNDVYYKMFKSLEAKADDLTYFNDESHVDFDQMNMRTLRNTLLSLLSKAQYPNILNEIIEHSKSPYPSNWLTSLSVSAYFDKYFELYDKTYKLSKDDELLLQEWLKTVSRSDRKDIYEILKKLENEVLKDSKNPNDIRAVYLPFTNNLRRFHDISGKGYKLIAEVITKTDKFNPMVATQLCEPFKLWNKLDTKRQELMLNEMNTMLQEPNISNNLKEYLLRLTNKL
How it was run: (§1)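 Native enzyme purified from P. falciparum FcB1, diluted 10-fold in 25 mM Tris-HCl pH 7.4. Preincubated with inhibitor for 10 min at room temperature, then Leu-pNA substrate added (0.3 mM stock, Km 0.099 mM). Kinetics followed at 405 nm at room temperature. Initial velocities normalized to a no-inhibitor control. Single-point screen at 10 µM; IC50 from velocity versus inhibitor concentration curves. Bestatin used as reference.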

[3] = system: Plasmodium falciparum; assay: Antimalarial activity against chloroquine-resistant Plasmodium falciparum FcB1; assay type: functional, organism-based
How it was run: (§2)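 Asexual P. falciparum kept continuously on human erythrocytes; modified semiautomated microdilution method. Serially diluted drug added to asynchronous cultures (0.5% parasitemia, 1% final hematocrit) for 24 h at 37 °C, then [3H]hypoxanthine added per well. Growth inhibition from incorporated radioactivity relative to drug-free control on the same plate; IC50 from concentration-response curve, mean of three independent experiments.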

[4] = Solubility at pH 7.4; assay type: physicochemical; settings: buffer
How it was run: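 10 mM DMSO stock diluted 50-fold into PBS pH 7.4 or MeOH. Shaken for 24 h at room temperature, centrifuged and filtered at 0.45 µm. Analysed by LC-MS-MS; solubility taken as the PBS/MeOH mass-signal area ratio.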

[5] = Stability in Zucker FA/FA rat plasma at 37degC; assay type: ADME, organism-based; settings: read-out: Stability (converted)
How it was run: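 Compound at 100 µM final in male Zucker FA/FA rat plasma, stirred at 37 °C. Samples taken from 0 to 96 h, acidified with 0.14 M phosphoric acid and spiked with internal standard. Extracted three times with AcOEt and quantified by LC-MS-MS (MRM). Half-life derived.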

[6] = target: T2, Aminopeptidase N (Plasmodium falciparum FcB1/Columbia, UniProt O96935); assay: Inhibition of Plasmodium falciparum FcB1 M1 aminopeptidase; how it was run: as §1
T2 sequence (O96935 whole entry): T1 sequence (whole entry)

[7] = target: T3, Aminopeptidase N (Sus scrofa, UniProt P15145); assay: Inhibition of pig kidney microsomal APN
T3 sequence (P15145 whole entry): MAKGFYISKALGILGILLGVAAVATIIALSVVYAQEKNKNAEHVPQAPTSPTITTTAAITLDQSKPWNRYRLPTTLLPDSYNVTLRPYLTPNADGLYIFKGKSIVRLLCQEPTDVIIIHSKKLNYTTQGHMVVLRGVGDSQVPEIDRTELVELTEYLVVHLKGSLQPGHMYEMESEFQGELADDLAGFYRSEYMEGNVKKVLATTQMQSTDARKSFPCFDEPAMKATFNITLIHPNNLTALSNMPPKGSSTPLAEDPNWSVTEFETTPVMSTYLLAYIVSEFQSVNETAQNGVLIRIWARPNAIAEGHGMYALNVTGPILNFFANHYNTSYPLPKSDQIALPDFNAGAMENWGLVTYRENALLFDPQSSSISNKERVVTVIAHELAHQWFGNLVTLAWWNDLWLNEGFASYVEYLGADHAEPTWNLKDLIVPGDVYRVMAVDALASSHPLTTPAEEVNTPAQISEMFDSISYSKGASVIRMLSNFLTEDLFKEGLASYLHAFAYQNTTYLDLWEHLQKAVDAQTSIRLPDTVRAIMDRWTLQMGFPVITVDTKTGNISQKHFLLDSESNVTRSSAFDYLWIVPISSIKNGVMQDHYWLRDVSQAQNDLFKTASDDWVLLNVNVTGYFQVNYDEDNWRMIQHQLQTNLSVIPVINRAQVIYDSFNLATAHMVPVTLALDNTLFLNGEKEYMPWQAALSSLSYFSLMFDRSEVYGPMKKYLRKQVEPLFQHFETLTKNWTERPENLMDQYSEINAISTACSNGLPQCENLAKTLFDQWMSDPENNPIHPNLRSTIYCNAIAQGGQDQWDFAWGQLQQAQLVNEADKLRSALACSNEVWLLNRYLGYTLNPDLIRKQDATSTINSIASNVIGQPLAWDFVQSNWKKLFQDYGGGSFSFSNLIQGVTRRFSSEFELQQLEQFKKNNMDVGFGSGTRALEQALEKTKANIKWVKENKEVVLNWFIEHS
How it was run: (§3)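 Porcine kidney microsomal APN (ammonium sulfate suspension) diluted 600-fold in 25 mM Tris-HCl pH 7.4. Preincubated with inhibitor for 10 min at room temperature, then Leu-pNA added (0.3 mM stock). Hydrolysis followed at 405 nm at room temperature. Rates normalized to a no-inhibitor control. Single point at 10 µM; IC50 from concentration-velocity curves. Bestatin used as reference.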

[8] = system: Plasmodium falciparum; assay: Antimalarial activity against chloroquine-sensitive Plasmodium falciparum F32; assay type: functional, organism-based; how it was run: as §2
[9] = target: T4, Aminopeptidase N (Sus scrofa) (UniProt P15145); assay: Inhibition of pig kidney microsomal APN at 10 uM; how it was run: as §3
T4 sequence (whole entry): T3 sequence (P15145 whole entry)

[10] = Selectivity ratio, IC50 for pig APN /IC50 for Plasmodium falciparum FcB1 M1
How it was run: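 Ratio of IC50 values (APN/PfA-M1) from two parallel assays: native PfA-M1 purified from P. falciparum FcB1 (diluted 10-fold) and porcine kidney microsomal APN (diluted 600-fold), both in 25 mM Tris-HCl pH 7.4. Enzyme was preincubated 10 min at room temperature with inhibitor, then Leu-pNA added (0.3 mM solution). Kinetics were read at 405 nm, initial velocities normalized to no-inhibitor controls, and IC50 was taken from velocity–concentration plots.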

Row | Structure (SMILES) | logD [1] | inhibition [2] [%] | IC50 [3] [µM] | solubility [4] [µM] | half-life [5] [h] | IC50 [6] [µM] | IC50 [7] [µM] | IC50 [8] [µM] | inhibition [9] [%] | Ratio IC50 [10]
1 | O=C(NO)C(Cc1ccccc1)C(=O)NCc1ccc(F)cc1 (stereo not drawn) | 1.2 | 91 | 59 | > 200 | 0.75 | 0.027 | 3.62 | 57 | 72 | 134
2 | O=C(NO)/C(=C\c1ccccc1)C(=O)NCc1ccc(F)cc1 | 1.1 | – | 24 | 198 (≈ 62.2 µg/mL) | 22 | 0.006 | 1.37 | 13 | – | 229

Source: ChEMBL document CHEMBL1142961, “Novel selective inhibitors of the zinc plasmodial aminopeptidase PfA-M1 as potential antimalarial agents” (J Med Chem, 2007)
